This is an account of results in PubChem BioAssay.

The nature of assay [1]: OD615 S. cerevisiae growth inhibition, permissive medium, pilot counter-assay, permissive growth control for S. cerevisiae lifespan shortening project (AID 705;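 active means growth inhibition above 25% in both replicates, a cutoff set 3 SD above the mean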). The conditions noted are these: OD615, 24 h, at 10 µM, active compounds read high. The essentials:
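System: S. cerevisiae with engineered DeaD lifespan system / Measured by: absorbance (optical density) at 615 nm / Read-out: reduction in yeast growth (OD615) / Times: 4 h cell pre-growth, 24 h exposure at 30 °C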

A short description of assay [2]: Restrictive medium S. cerevisiae growth inhibition, OD615, pilot screen of yeast lifespan reduction project, restrictive growth control (AID 706;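 active means growth inhibition above a set limit, 3 SD over mean compound inhibition, in both replicates, cut at about 43% in these data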;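 further: modified DeaD lifespan yeast strain shifted to restrictive glucose medium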). Conditions: OD615, 48 h, at 10 µM, active compounds read high. A digest of the protocol: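 System: Engineered S. cerevisiae DeaD strain | Buffer or medium: Glucose-based CSMM-D restrictive medium | Schedule: 4 h pre-incubation, 48 h exposure at 30 °C | Technique: Optical density at 615 nm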

Assay [3] can be described thus: viability gain of MRP-1-high H69AR cells under doxorubicin, pilot screen, MRP-1 activator project, CellTiter-Glo, duplicate (AID 807;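 active means viability increase at or above a cutoff of the median across tested compounds plus 3 SD, cut at about 8.5% in these data, passing the limit was not always enough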;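 further: compound pretreatment 18-22 h then 72 h combined with doxorubicin; 0% = doxorubicin alone and 100% = vehicle without doxorubicin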). The conditions noted are these: H69AR viability with doxorubicin, CellTiter-Glo luminescence; at 10 µM; active compounds read high.
Assay [4] is described as follows: growth suppression of beta-catenin knockout HCT116, pilot screen, human colon tumor cells (AID 823;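 active means cell viability at or below a set limit in both duplicate runs, the limit being the all-compound median minus 4 SD, cut at about 23% in these data, passing the limit was not always enough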;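 further: 0% = wells killed by 20 µM Hyamine and 100% = untreated DMSO cell wells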). Conditions: CellTiter-Glo, 60 h, at 10 µM, active compounds read low.
Assay [5] is described as follows: growth suppression of PTEN-deleted HCT116, pilot screen, cell-based, HCT116 clonal line, CellTiter-Glo (AID 824;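 active means viability at or below 27.92% in each of two runs, the all-compound median minus 4 SD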;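 further: 0% = 20 µM Hyamine control and 100% = vehicle cell control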). Conditions: 60 h, at 10 µM, active compounds read low.
Assay [6] in a line: inhibitors of the yeast RAM network, pilot screen, dse1pr::URA3 reporter, 5-FOA selection (AID 869).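 Further: 0% = DMSO wells with no growth and 100% = 10 µM 1-NA-PP1 with full growth; RAM network block rescues cells from 5-FOA so hits raise OD615 growth.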 The conditions noted are these: S. cerevisiae dse1pr::URA3 5-FOA growth, OD615, 2 d; at 10 µM; active compounds read high; strain carries analog-sensitive mutant Cbk1 kinase.
Assay [7] in a line: RAM signaling pathway blockade in yeast – S. cerevisiae, Pdr1DBD-CYC8 efflux-inhibited sensitized strain, primary screen (AID 1298;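 active means RAM network inhibition above 8.4% in each of two replicates, 3 SD over the compound average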;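 further: 0% = DMSO untreated cells without growth and 100% = 10 µM 1-NA-PP1 full growth; higher means more yeast growth rescued from 5-FOA killing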). The conditions noted are these: S. cerevisiae cbk1-as DSE1-URA3 strain, 5-FOA growth OD615, 2 d; at 50 µM; active compounds read high.

Unmarked numbers belong to inactive results. Inconclusive results are not listed. Calls of active or inactive are those of the source.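 How the source made its calls, unless noted: active means inhibition over a set limit, the all-compound mean plus 3 SD, in both replicate runs; inconclusive means over that limit in just one replicate run; inactive means at or under that limit in both runs.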

For `O=C(CSc1ccc2nnc(-c3ccccn3)n2n1)NCc1ccc2c(c1)OCO2`, the values for the growth inhibition in assay [1] and in assay [2] were -0.545% and 21.4%, respectively. Also, the viability increase in assay [3] is -3.68%. Also, the viability in assay [4] is 91.6%; in assay [5] it was 91.7%. For the same molecule, the inhibition in assay [6] was 2.51%. The RAM network inhibition in assay [7] is 1.66%.

Regarding `CC1(C)SCC2C(=O)N3C(CSC3(C)C)C(=O)N21` (stereo unspecified), the growth inhibition was 2.82% in assay [1] and -6.7% in assay [2]. Besides, in assay [3], the viability increase is 0.02%. Moreover, the viability is 107% in assay [4] and 96.2% in assay [5]. For the same molecule, the inhibition in assay [6] is 1.5%. The RAM network inhibition in assay [7] is 4.22%.

Consider `CCC(C)[C@@H](C(=O)Nc1ccc2c(c1)OCO2)N1Cc2ccccc2C1=O` (stereo partly specified), for which the figures for the growth inhibition in assay [1] and in assay [2] were -14.7% and -13.5%, respectively. Also, the viability increase in assay [3] was -2.97%. For the same molecule, the results for the viability in assay [4] and in assay [5] were 91.5% and 75.1%, respectively. In addition, the inhibition in assay [6] was 0.51%. Moreover, in assay [7], the RAM network inhibition was 4.42%.

In the case of `COc1ccc(OC)c(NC(=O)C2CCCN2C(=O)C2CCC(C)CC2)c1` (stereo unspecified), the growth inhibition is -14.1% in assay [1] and 6.52% in assay [2]. In assay [3], the viability increase is -5.02%. Further, the figures for the viability in assay [4] and in assay [5] were 88.5% and 91.6%, respectively. In addition, the inhibition in assay [6] was 0.895%. In assay [7], the RAM network inhibition was -0.32%.

Consider `COC(=O)c1ccc2c(c1)N(C)CCS2`, for which the growth inhibition in assay [1] is -7.72%; in assay [2], -2.27%. Besides, the viability increase in assay [3] is -0.04%. Besides, the figures for the viability in assay [4] and in assay [5] were 101% and 93.9%, respectively. The inhibition in assay [6] was 0.22%. The RAM network inhibition in assay [7] was -0.26%.

`O=C(NCCCN1CCCC1=O)c1ccc2c(c1)ncn2C1CCCCC1`: the growth inhibition in assay [1] was 0.37%; in assay [2], 2.91%. The viability increase in assay [3] is 1.87%. Besides, the viability is 105% in assay [4] and 109% in assay [5]. The inhibition in assay [6] was 0.03%. In assay [7], the RAM network inhibition was 10.9%.

With `CC1CCC(NC(=O)CC2Oc3ccccc3NC2=O)CC1` (stereo unspecified), the results for the growth inhibition in assay [1] and in assay [2] were 6.36% and 2.4%, respectively. Moreover, the viability increase in assay [3] is -0.98%. Besides, the viability was 98.8% in assay [4] and 97.8% in assay [5]. In addition, the inhibition in assay [6] was 2.69%. Moreover, in assay [7], the RAM network inhibition is 5.77%.

Consider `O=C(Nc1nc(-c2ccccn2)cs1)C1COc2ccccc2O1` (stereo unspecified), for which the growth inhibition in assay [1] was 84.5% (active); in assay [2], 96.9% (active). In assay [3], the viability increase was -0.68%. Moreover, the viability in assay [4] was 10.3% (active); in assay [5] it was 11.5% (active). Further, the inhibition in assay [6] was 0.255%. Besides, the RAM network inhibition in assay [7] is -2.19%.

Turning to `CC(C)N1CC(O)=C(c2ccccc2)C1=N`, the figures for the growth inhibition in assay [1] and in assay [2] were 2.25% and -15.7%, respectively. Besides, in assay [3], the viability increase is -0.1%. Further, the values for the viability in assay [4] and in assay [5] were 96.5% and 97.2%, respectively. Further, the inhibition in assay [6] was 0.86%. Moreover, the RAM network inhibition in assay [7] is 4.5%.

In the case of `COc1ccc(C2C(C(=O)NC(C)C)c3ccccc3C(=O)N2C)cc1OC` (stereo unspecified), the growth inhibition in assay [1] was -12.9%; in assay [2], -13.2%. Also, the viability increase in assay [3] was -0.58%. In addition, the viability was 105% in assay [4] and 101% in assay [5]. Further, in assay [6], the inhibition is 0.95%. In addition, the RAM network inhibition in assay [7] was 5.34%.

With `Cc1nn(C)c(C)c1S(=O)(=O)N(CC(=O)Nc1ccccn1)c1ccc(C(C)C)cc1`, the growth inhibition in assay [1] was -2.97%; in assay [2] it was -15.5%. Further, the viability increase in assay [3] was -1.21%. The viability in assay [4] was 80.1%; in assay [5], 82.2%. Besides, the inhibition in assay [6] is 2%. Further, in assay [7], the RAM network inhibition was -0.48%.

`COc1ccc(C2C(C(=O)NCCN3CCOCC3)c3ccccc3C(=O)N2C)cc1OC` (stereo unspecified): the growth inhibition in assay [1] is -2.92%; in assay [2], -2.97%. Further, the viability increase in assay [3] was -0.98%. Further, the values for the viability in assay [4] and in assay [5] were 91.5% and 100%, respectively. The inhibition in assay [6] is 1.24%. Further, the RAM network inhibition in assay [7] was 3.26%.

As to `O=C1c2ccccc2C(Nc2ccc(Cl)cn2)N1c1ccccn1` (stereo unspecified), the figures for the growth inhibition in assay [1] and in assay [2] were -15.4% and 0.32%, respectively. In assay [3], the viability increase was -4.01%. Moreover, the figures for the viability in assay [4] and in assay [5] were 75.1% and 81.1%, respectively. In assay [6], the inhibition was 2.39%. The RAM network inhibition in assay [7] was 8.97%.

`CSC1=NCCN1C(=O)C(C)(C)Oc1ccc(Cl)cc1`: the growth inhibition is 7.64% in assay [1] and 4.49% in assay [2]. Besides, the viability increase in assay [3] is -4.07%. Also, the viability was 91.2% in assay [4] and 84.7% in assay [5]. Further, the inhibition in assay [6] was 0.3%. For the same molecule, the RAM network inhibition in assay [7] was -0.37%.

For the molecule `CC(=O)c1cccc(NC(=O)c2cnn3ccccc23)c1`, the growth inhibition is -8.43% in assay [1] and -17.2% in assay [2]. For the same molecule, the viability increase in assay [3] was -2.54%. The viability is 95.5% in assay [4] and 84.4% in assay [5]. The inhibition in assay [6] was 1.73%. Besides, in assay [7], the RAM network inhibition was 4.75%.

For the molecule `COc1ccc(N(CC(=O)N2CCN(C)CC2)S(C)(=O)=O)cc1OC`, the growth inhibition in assay [1] is -12%; in assay [2], -9.76%. Moreover, the viability increase in assay [3] was -0.37%. Besides, the viability is 90.8% in assay [4] and 97.5% in assay [5]. For the same molecule, the inhibition in assay [6] is 0.64%. In addition, the RAM network inhibition in assay [7] is 6.2%.

Consider `O=C(C1CCN(S(=O)(=O)c2cccc3cccnc23)CC1)N1CCN(c2ccccc2)CC1`, for which the growth inhibition was 1.1% in assay [1] and 16.9% in assay [2]. The viability increase in assay [3] is -3.27%. Moreover, the viability is 87.7% in assay [4] and 83.8% in assay [5]. In addition, the inhibition in assay [6] is 1.76%. The RAM network inhibition in assay [7] was 6.12%.

Consider `CCOC(=O)c1ccc(NC(=O)C23CCC(C)(C(=O)O2)C3(C)C)cc1` (stereo unspecified), for which the growth inhibition is 1.15% in assay [1] and 4.45% in assay [2]. Further, in assay [3], the viability increase is 1.07%. Besides, the viability was 93.5% in assay [4] and 101% in assay [5]. Also, the inhibition in assay [6] was -0.095%. Moreover, in assay [7], the RAM network inhibition is 5.33%.
